Test results published in ChEMBL document CHEMBL1122032, “Dopaminergic activity of substituted 6-chloro-1-phenyl-2,3,4,5-tetrahydro-1H-3-benzazepines” (J Med Chem, 1982).
Values belong to the compound of their own block, whether it stands above or below them. Activity calls are given as the source filed them. No cut-off for these calls is given here.

Legend:
[1] = organism: Canis familiaris; assay: Renal blood flow was measured in dogs; Significant activity; assay type: functional, organism-based; conditions: Canis lupus familiaris; Kidney
[2] = test system: Rattus norvegicus; assay: Central dopaminergic activity for minimum concentration which produced 500 rotations(ip); assay type: functional
Outline: (§1)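 Rats with substantia nigra lesions scored for contralateral rotation after intraperitoneal dosing (routine), oral dosing for selected compounds, or intracaudal administration for intrinsic activity. RD500 and RD1000 are the minimum doses giving 500 and 1000 turns, respectively, in 2 h.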

[3] = organism: Canis familiaris; assay: Renal vascular resistance was calculated as the ratio of the mean arterial blood pressure / mean renal blood flow; I=Inactive; assay type: functional, organism-based; conditions: Canis lupus familiaris
[4] = test system: Rattus norvegicus; assay: Central dopaminergic activity for minimum concentration which produced 500 rotations at the dose of 2.0 mg/kg (i.p.) in 2 h; assay type: functional; conditions: route intraperitoneal; outline: as §1
[5] = test system: Rattus norvegicus; assay: Central dopaminergic activity against contralateral rotation(1000) in lesioned rats at the dose of 6.0 mg/kg (p.o.) in 2 h; assay type: functional; conditions: route oral
Outline: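 Oral dosing in rats with substantia nigra lesions, scoring contralateral rotations. RD1000 is the minimum dose producing 1000 turns in 2 h.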

[6] = organism: Canis familiaris; assay: Renal blood flow was measured in dogs; I=Inactive; assay type: functional, organism-based; conditions: Canis lupus familiaris; Kidney
[7] = organism: Rattus norvegicus; assay: Central dopaminergic activity against contralateral rotation(500) in lesioned rats(ic); assay type: functional; outline: as §1
[8] = organism: Rattus norvegicus; assay: Adenylase cyclase activity in rat striatal membranes; assay type: functional, organism-based, Membrane; conditions: Striatum
[9] = organism: Canis familiaris; assay: Renal vascular resistance was calculated as the ratio of the mean arterial blood pressure / mean renal blood flow; Highly significant activity; assay type: functional, organism-based; conditions: Canis lupus familiaris
[10] = test system: Rattus norvegicus; assay: Central dopaminergic activity for minimum concentration which produced 500 rotations(ip) in 2 h; assay type: functional; outline: as §1
[11] = organism: Rattus norvegicus; assay: Central dopaminergic activity against contralateral rotation(500) in lesioned rats; assay type: functional; outline: as §1
[12] = test system: Canis familiaris; assay: Compound was evaluated for determining renal vascular resistance(iv) in dogs; assay type: functional, Canis lupus familiaris
Outline: (§2)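 Secondary renal screen in anesthetized dogs: cumulative dose-response by infusing drug at progressively increasing rates, 5 min per dose level. RVR ED15 is the average minimum cumulative dose lowering RVR by 15%; maximum effect is the average maximum % fall in RVR. Selectivity ratios are separations between RVR ED15 and doses giving 30% change in iliac vascular resistance, 20% in MABP, 20% in HR.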

[13] = organism: Canis familiaris; assay: Renal blood flow was measured in dogs; Highly significant activity; assay type: functional, organism-based; conditions: Canis lupus familiaris; Kidney
[14] = organism: Canis familiaris; assay: Compound was evaluated for average maximum percent decrease in renal vascular resistance in dogs; assay type: functional, Canis lupus familiaris; outline: as §2
[15] = Selectivity ratio of compound as ED15 relative to heart rate(HR) ED20; assay type: functional; outline: as §2
[16] = test system: Rattus norvegicus; assay: Central dopaminergic activity for minimum concentration which produced 500 rotations at the dose of 10 mg/kg (i.p.) in 2 h; I=Inactive; assay type: functional, organism-based; set-up: dose 10 mg/kg; outline: as §1
[17] = Selectivity ratio of compound as ratio of ED15 relative to mean arterial blood pressure(MABP) ED20; assay type: functional; outline: as §2
[18] = Selectivity ratio of Compound as ratio of ED15 relative to iliac vascular resistance(IVR) ED30; assay type: functional; outline: as §2

Structure (SMILES): Cl.Oc1cc2c(c(Cl)c1O)CCN(Cc1ccc(C(F)(F)F)cc1)CC2c1ccccc1 (stereo unspecified)
RBF [1]: Significant activity
RD500 [2]: 455 turns/2 h
RVR [3]: inactive

Structure (SMILES): Br.CN1CCc2c(cc(O)c(O)c2Cl)C(c2cccc(C(F)(F)F)c2)C1 (stereo unspecified)
RD500 [4]: 594 turns/2 h
RD1000 [5]: 296 turns/2 h
RBF [6]: inactive
RVR [3]: inactive

EC50 [8]: 600 nM
Structure (SMILES): CN1CCc2c(cc(O)c(O)c2Cl)C(c2ccccc2)C1.Cl (stereo unspecified)
RBF [1]: Significant activity
RD500 [7]: 0.32 ug rat-1
RVR [9]: Significant activity
RD500 [10]: 0.03 mg/kg

Structure (SMILES): CS(=O)(=O)O.Oc1ccc(C2CNCCc3c2cc(O)c(O)c3Cl)cc1 (stereo unspecified) [FENOLDOPAM MESYLATE]
RD500 [11]: 0.5 ug rat-1
RVR ED15 [12]: 0.0003 mg/kg
RBF [13]: Highly significant activity
Decrease RVR [14]: 59%
Ratio [15]: >6072
RD500 [16]: inactive
RVR [9]: Significant activity
Ratio [17]: >6072
Ratio [18]: > 6070
